{"source": "paper PMC7862734", "about": "(Investigative Ophthalmology & Visual Science, 2021)", "key": {"[1]": {"biological_target": "Kinesin-derived angiogenesis inhibitor (KAI), biotinylated (human) (UniProt Q9NQT8)", "assay": "SPR"}, "[2]": {"biological_target": "T1, Centaurin alpha (CentA) (Homo sapiens, UniProt O75689)", "T1 sequence (O75689 1-374)": "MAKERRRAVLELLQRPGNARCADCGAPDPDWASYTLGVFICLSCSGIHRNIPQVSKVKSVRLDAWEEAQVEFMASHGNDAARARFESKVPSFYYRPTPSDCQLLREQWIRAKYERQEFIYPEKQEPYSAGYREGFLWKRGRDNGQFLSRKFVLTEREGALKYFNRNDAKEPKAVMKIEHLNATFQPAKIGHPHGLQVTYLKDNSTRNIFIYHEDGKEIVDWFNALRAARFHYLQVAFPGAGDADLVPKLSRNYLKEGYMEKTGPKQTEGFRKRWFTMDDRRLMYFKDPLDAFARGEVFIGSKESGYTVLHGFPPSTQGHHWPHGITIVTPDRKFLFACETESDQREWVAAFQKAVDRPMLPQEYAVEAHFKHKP", "assay": "Pull-down assay from HUVEC lysate, Western blotting", "assay_type": "binding", "conditions": "biotin-peptide on streptavidin beads", "summary_of_the_method": "(§1)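 HUVEC at passage 3–6 grown in EGM2 and lysed. Lysate incubated with biotinylated test or control peptide captured on streptavidin beads. After washing, bound proteins and lysate input were immunoblotted with antibodies to VEGFR2 and Centaurin A.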"}, "[3]": {"biological_target": "cytosolic kinase domain of PDGFRβ (Homo sapiens, UniProt P09619)", "sequence (P09619 554-1106 limits assumed)": "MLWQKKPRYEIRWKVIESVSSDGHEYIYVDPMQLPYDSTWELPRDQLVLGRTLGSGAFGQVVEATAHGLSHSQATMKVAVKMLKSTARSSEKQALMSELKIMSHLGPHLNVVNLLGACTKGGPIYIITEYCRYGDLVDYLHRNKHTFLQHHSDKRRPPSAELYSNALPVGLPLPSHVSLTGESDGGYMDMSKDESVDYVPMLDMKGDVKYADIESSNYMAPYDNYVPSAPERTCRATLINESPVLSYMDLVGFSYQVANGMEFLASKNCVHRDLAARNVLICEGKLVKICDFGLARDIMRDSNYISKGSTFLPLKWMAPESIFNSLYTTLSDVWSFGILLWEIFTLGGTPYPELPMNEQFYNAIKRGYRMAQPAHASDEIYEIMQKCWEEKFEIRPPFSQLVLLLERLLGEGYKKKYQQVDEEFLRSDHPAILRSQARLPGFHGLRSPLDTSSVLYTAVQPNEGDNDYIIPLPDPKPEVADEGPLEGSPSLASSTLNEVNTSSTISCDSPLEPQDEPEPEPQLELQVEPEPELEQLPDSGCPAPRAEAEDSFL", "assay": "SPR", "assay_type": "binding", "conditions": "protein up to 200 nM, HBS-EP, 25°C"}, "[4]": {"assay": "Biodistribution after eye drop, cryosection stained with Alexa 488-streptavidin", "assay_type": "in vivo, mouse", "conditions": "eye drop 5 µg/eye, C57BL/6, time points 10 minutes, 30 minutes, 1 hour, 2 hours, streptavidin staining"}, "[5]": {"biological_target": "cytosolic kinase domain of PDGFRα (Homo sapiens, UniProt P16234)", "sequence (P16234 550-1089 limits assumed)": "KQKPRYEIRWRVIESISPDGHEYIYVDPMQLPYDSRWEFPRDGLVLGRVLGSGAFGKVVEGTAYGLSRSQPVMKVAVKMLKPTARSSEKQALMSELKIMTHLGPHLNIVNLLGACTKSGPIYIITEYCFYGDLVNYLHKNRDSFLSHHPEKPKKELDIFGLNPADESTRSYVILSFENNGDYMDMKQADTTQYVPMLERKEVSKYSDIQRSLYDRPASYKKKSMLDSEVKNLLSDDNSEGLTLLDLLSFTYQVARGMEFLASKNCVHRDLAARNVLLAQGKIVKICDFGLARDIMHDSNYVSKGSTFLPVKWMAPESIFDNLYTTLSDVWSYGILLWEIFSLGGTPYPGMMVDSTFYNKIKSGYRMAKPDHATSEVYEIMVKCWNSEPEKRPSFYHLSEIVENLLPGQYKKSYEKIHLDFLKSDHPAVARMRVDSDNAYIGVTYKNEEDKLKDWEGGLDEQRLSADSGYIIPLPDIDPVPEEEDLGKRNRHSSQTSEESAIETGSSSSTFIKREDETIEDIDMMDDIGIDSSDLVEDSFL", "assay": "SPR", "assay_type": "binding", "conditions": "protein up to 200 nM, HBS-EP, 25°C"}, "[6]": {"test_system": "laser-induced CNV in C57BL/6 mice", "assay": "Laser-induced choroidal neovascularization", "assay_type": "in vivo, mouse", "summary_of_the_method": "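C57BL/6 mice (7 weeks). Four 532 nm laser burns per mouse (200–355 mW, 50 µm, 70 msec). Test compound given as a daily eye drop (2 or 5 µg/eye in 5 µL PBS, days 1–14 or days 7–14) or as an intravitreal injection after laser (0.5–10 µg in 2 µL PBS), against control peptide or PBS. Day-14 OCT cross-section and ILB4-stained choroidal flat-mount area, averaged per mouse.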"}, "[7]": {"biological_target": "cytosolic kinase domain of EGFR (Homo sapiens, UniProt P00533)", "assay": "SPR", "assay_type": "binding", "conditions": "protein up to 200 nM, HBS-EP, 25°C"}, "[8]": {"biological_target": "VEGFR2 (Homo sapiens, UniProt P35968)", "sequence (P35968 20-1356)": "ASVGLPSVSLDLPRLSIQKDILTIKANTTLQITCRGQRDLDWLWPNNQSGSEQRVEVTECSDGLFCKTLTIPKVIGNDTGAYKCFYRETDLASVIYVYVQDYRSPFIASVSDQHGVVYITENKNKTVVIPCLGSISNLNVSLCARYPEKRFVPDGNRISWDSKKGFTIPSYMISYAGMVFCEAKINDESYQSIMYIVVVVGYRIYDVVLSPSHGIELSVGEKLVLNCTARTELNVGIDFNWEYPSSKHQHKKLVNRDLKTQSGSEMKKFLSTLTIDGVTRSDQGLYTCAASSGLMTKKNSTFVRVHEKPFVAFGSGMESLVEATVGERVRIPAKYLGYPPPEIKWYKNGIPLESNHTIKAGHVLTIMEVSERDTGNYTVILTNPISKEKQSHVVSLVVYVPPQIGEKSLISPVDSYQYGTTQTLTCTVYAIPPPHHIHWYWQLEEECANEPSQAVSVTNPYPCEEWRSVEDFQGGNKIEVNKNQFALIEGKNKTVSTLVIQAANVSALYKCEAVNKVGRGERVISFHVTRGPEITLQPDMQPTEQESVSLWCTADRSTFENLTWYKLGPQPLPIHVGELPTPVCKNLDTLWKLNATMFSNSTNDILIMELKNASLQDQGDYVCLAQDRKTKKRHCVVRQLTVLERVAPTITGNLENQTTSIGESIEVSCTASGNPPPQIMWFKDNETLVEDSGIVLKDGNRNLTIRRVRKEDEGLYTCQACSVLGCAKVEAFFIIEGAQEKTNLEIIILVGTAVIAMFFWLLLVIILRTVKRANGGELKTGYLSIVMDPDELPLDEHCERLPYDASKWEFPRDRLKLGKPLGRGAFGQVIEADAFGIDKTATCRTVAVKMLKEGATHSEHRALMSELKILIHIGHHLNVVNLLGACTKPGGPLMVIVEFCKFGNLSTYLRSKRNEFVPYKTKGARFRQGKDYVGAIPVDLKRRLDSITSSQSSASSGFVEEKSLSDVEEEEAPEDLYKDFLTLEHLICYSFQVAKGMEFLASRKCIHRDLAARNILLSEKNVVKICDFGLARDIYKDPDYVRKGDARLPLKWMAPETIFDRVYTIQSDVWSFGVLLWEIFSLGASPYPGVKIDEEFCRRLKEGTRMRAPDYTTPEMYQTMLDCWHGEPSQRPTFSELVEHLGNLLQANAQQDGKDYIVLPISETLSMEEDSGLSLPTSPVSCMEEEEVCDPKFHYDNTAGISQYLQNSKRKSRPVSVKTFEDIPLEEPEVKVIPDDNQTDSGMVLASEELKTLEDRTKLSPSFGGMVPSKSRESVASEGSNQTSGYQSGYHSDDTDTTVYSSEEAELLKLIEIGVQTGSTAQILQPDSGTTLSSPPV", "assay": "Pull-down assay from HUVEC lysate, Western blotting", "assay_type": "binding", "conditions": "biotin-peptide on streptavidin beads", "summary_of_the_method": "as §1"}, "[9]": {"conditions": "intravitreal, human eyes; cited from earlier work"}, "[10]": {"biological_target": "recombinant cytosolic domain (789-1356 aa) of VEGFR2 (UniProt P35968 789-1356)", "sequence (P35968 789-1356)": "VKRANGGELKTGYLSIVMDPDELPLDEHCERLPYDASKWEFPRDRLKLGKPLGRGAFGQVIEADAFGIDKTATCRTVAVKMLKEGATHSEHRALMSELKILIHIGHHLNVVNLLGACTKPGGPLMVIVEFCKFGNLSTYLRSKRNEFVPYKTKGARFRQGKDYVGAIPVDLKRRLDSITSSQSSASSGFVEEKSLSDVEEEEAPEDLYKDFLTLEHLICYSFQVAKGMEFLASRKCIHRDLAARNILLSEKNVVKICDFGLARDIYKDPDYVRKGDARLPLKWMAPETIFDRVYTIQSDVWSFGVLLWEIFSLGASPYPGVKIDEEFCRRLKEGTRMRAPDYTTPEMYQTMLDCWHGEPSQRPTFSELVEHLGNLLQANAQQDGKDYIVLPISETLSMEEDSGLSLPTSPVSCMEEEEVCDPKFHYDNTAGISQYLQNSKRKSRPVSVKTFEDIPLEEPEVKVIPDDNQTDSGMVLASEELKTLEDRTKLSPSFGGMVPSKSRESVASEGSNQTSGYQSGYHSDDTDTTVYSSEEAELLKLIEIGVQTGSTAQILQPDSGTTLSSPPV", "assay": "SPR"}}, "note": "*: point of attachment. Biotin = O=C1N[C@H]2[C@H](CS[C@H]2CCCCC(=O)*)N1", "data": [{"molecule": "recombinant cytosolic domain of PDGFRB (domain or fragment)", "values": [{"measurement": "Kd", "setting": "[1]", "result": "> 200", "unit": "nM"}]}, {"molecule": "KAI: 23 aa peptide, aa 1238-1260 of human KIF13B, minimum binding site to VEGFR2; biotinylated N-terminus, amidated C-terminus (Biotin-SRGTPVDERLFLIVRVTVQLSHP-NH2; SMILES CC[C@H](C)[C@H](NC(=O)[C@H](CC(C)C)NC(=O)[C@H](Cc1ccccc1)NC(=O)[C@H](CC(C)C)NC(=O)[C@H](CCCNC(=N)N)NC(=O)[C@H](CCC(=O)O)NC(=O)[C@H](CC(=O)O)NC(=O)[C@@H](NC(=O)[C@@H]1CCCN1C(=O)[C@@H](NC(=O)CNC(=O)[C@H](CCCNC(=N)N)NC(=O)[C@H](CO)NC(=O)CCCC[C@@H]1SC[C@@H]2NC(=O)N[C@@H]21)[C@@H](C)O)C(C)C)C(=O)N[C@H](C(=O)N[C@@H](CCCNC(=N)N)C(=O)N[C@H](C(=O)N[C@H](C(=O)N[C@H](C(=O)N[C@@H](CCC(N)=O)C(=O)N[C@@H](CC(C)C)C(=O)N[C@@H](CO)C(=O)N[C@@H](Cc1c[nH]cn1)C(=O)N1CCC[C@H]1C(N)=O)C(C)C)[C@@H](C)O)C(C)C)C(C)C)", "values": [{"measurement": "Interaction with CentA in pull-down", "setting": "[2]", "result": "does not bind"}, {"measurement": "Binding of PDGFRβ to immobilized peptide (in words)", "setting": "[3]", "result": "very weak binding"}, {"measurement": "Time at which peptide was detected in the retina and choroid", "setting": "[4]", "result": 30, "unit": "min"}, {"measurement": "Binding of PDGFRα to immobilized peptide (in words)", "setting": "[5]", "result": "did not bind"}, {"measurement": "Regression of developed CNV", "setting": "[6]; eye drop 5 µg/eye daily from day 7 to day 14", "result": "effective to regress neovascularization"}, {"measurement": "Area of CNV measured by OCT (cross-section) vs ctrl", "setting": "[6]; eye drop 2∼5 µg/eye daily day 1 to day 14, 200 mW laser, day 14", "result": "significantly reduced"}, {"measurement": "Effect on CNV vs PBS (OCT and ILB4 staining)", "setting": "[6]; intravitreal injection 2 µg in 2 µL PBS after laser burn, 355 mW, C57BL/6, P = 0.045 (OCT), P = 0.034 (ILB4), one-way ANOVA", "result": "significantly inhibited"}, {"measurement": "Binding of EGFR to immobilized peptide (in words)", "setting": "[7]", "result": "did not bind"}, {"measurement": "Interaction with VEGFR2 in pull-down", "setting": "[8]", "result": "interacts"}]}, {"molecule": "bevacizumab", "values": [{"measurement": "Aqueous half-life", "setting": "[9]", "result": 236, "unit": "h"}]}, {"molecule": "ranibizumab", "values": [{"measurement": "Aqueous half-life", "setting": "[9]", "result": 173, "unit": "h"}]}, {"molecule": "Biotin-SRGTPVDERLFLIVRVTVQLSHP-NH2 (peptide, UniProt Q9NQT8 1238-1260, looked up, SMILES CC[C@H](C)[C@H](NC(=O)[C@H](CC(C)C)NC(=O)[C@H](Cc1ccccc1)NC(=O)[C@H](CC(C)C)NC(=O)[C@H](CCCNC(=N)N)NC(=O)[C@H](CCC(=O)O)NC(=O)[C@H](CC(=O)O)NC(=O)[C@@H](NC(=O)[C@@H]1CCCN1C(=O)[C@@H](NC(=O)CNC(=O)[C@H](CCCNC(=N)N)NC(=O)[C@H](CO)NC(=O)CCCC[C@@H]1SC[C@@H]2NC(=O)N[C@@H]21)[C@@H](C)O)C(C)C)C(=O)N[C@H](C(=O)N[C@@H](CCCNC(=N)N)C(=O)N[C@H](C(=O)N[C@H](C(=O)N[C@H](C(=O)N[C@@H](CCC(N)=O)C(=O)N[C@@H](CC(C)C)C(=O)N[C@@H](CO)C(=O)N[C@@H](Cc1c[nH]cn1)C(=O)N1CCC[C@H]1C(N)=O)C(C)C)[C@@H](C)O)C(C)C)C(C)C)", "note": "[Kinesin-derived angiogenesis inhibitor (KAI), biotinylated]", "values": [{"measurement": "Kd", "setting": "[10]", "result": "6.8 ± 0.6", "unit": "nM"}]}]}
